Source: ChEMBL document CHEMBL1133628, “Nonnucleoside human cytomegalovirus inhibitors: synthesis and antiviral evaluation of (chlorophenylmethyl)benzothiadiazine dioxide derivatives” (J Med Chem, 2000)

Key:
[1] = test system: Human alphaherpesvirus 3; assay: In vitro inhibition of Thymidine Kinase deficient Varicella Zoster Virus (07/1) plaque formation.; format: functional, organism-based
Summary of the method: (§1)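 Confluent HEL fibroblasts infected with VZV at 20 PFU; after a 2-h adsorption, residual virus removed and cells incubated in MEM with 2% FCS containing serial 5-fold compound dilutions, in duplicate. Fixed with ethanol after 5 days at 37 °C, 5% CO2, then Giemsa-stained; plaques counted microscopically. IC50 read graphically from plaque number (% of control); mean of two independent experiments.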

[2] = test system: Human alphaherpesvirus 3; assay: In vitro inhibition of Thymidine Kinase-Varicella Zoster Virus(YS) plaque formation.; format: functional, organism-based; summary of the method: as §1
[3] = test system: CCRF-CEM; assay: In vitro inhibition of CEM cell proliferation.; format: functional; details: Homo sapiens
Summary of the method: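 CEM cell proliferation measured alongside the HIV assays; CC50 is the concentration reducing CEM cell proliferation by 50%.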

[4] = test system: Human betaherpesvirus 5; assay: In vitro inhibition of HCMV (AD-169) plaque formation.; format: functional, organism-based
Summary of the method: (§2)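 Confluent HEL fibroblasts infected with HCMV at 100 PFU of cell-free virus; after a 2-h adsorption, residual virus removed and cells incubated in MEM with 2% FCS containing serial 5-fold compound dilutions, in duplicate. Fixed with ethanol after 7 days at 37 °C, 5% CO2, then Giemsa-stained; cytopathic effect scored microscopically. IC50 read graphically from % cytopathicity; mean of two experiments.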

[5] = test system: Human immunodeficiency virus 2; assay: In vitro inhibition of HIV-2(ROD) cytopathicity in CEM cells.; format: functional, organism-based; details: Human immunodeficiency virus 2, CCRF-CEM
Summary of the method: (§3)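 CEM cells at 4×10^5 cells/mL infected with HIV-1 IIIB or HIV-2 ROD (stocks from MT-4 supernatants) at ~100 CCID50/mL, then immediately mixed with compound dilutions. Giant cell formation scored microscopically after 4 days; EC50 is the concentration inhibiting it by 50%. Triplicate assays.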

[6] = test system: Human immunodeficiency virus 1; assay: In vitro inhibition of HIV-1(IIIB) cytopathicity in CEM cells.; format: functional, organism-based; details: Human immunodeficiency virus 1, CCRF-CEM; summary of the method: as §3
[7] = test system: HEL; assay: In vitro alteration in cell morphology in HEL cells.; format: functional; details: Homo sapiens
Summary of the method: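 Normal HEL cells exposed to compounds and examined microscopically; minimum cytotoxic concentration is the lowest giving a detectable change in cell morphology. Duplicate assays.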

[8] = test system: Human alphaherpesvirus 3; assay: In vitro inhibition of Thymidine Kinase deficient Varicella Zoster Virus (YS/R) plaque formation.; format: functional, organism-based; summary of the method: as §1
[9] = test system: HEL; assay: Inhibition of cell growth in HEL cells.; format: functional; details: Homo sapiens
Summary of the method: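 HEL fibroblasts seeded at 5×10^3 cells/well and left to proliferate 24 h, then given compound dilutions in duplicate. Incubated 3 days at 37 °C, 5% CO2; cells counted with a Coulter counter. CC50 is the concentration reducing cell growth by 50%.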

[10] = test system: Human alphaherpesvirus 3; assay: In vitro inhibition of Thymidine Kinase-Varicella-Zoster Virus(OKA) plaque formation.; format: functional, organism-based; details: Human alphaherpesvirus 3, oka; summary of the method: as §1
[11] = test system: Human betaherpesvirus 5; assay: In vitro inhibition of HCMV (Davis) plaque formation.; format: functional, organism-based; summary of the method: as §2

Row | SMILES | IC50 [1] | IC50 [2] | CC50 [3] | IC50 [4] | EC50 [5] | EC50 [6] | MCC [7] | IC50 [8] | CC50 [9] | IC50 [10] | IC50 [11]
1 | O=S1(=O)N=C(OCc2ccccc2)c2ccccc2N1Cc1ccccc1 | > 50 µM | > 50 µM | 22.2 µM | 7 µM | > 10 µM | > 10 µM | 200 µM | 20 µM | > 200 µM | > 50 µM | 7 µM
2 | O=C1c2ccccc2N(Cc2cccc(Cl)c2)S(=O)(=O)N1Cc1ccccc1 | 30 µM | > 50 µM | 21.3 µM | > 5 µM | > 10 µM | 5.5 µM | > 5 µM | – | > 200 µM | > 50 µM | > 5 µM
3 | O=C1c2ccccc2N(Cc2ccccc2Cl)S(=O)(=O)N1Cc1ccccc1 | > 20 µM | > 20 µM | 27.9 µM | 15 µM | > 10 µM | > 10 µM | 200 µM | > 20 µM | 88 µM | > 20 µM | 12 µM
4 | O=C1c2ccccc2N(COCc2ccccc2)S(=O)(=O)N1COCc1ccccc1 | > 50 µM | > 50 µM | 27.7 µM | 12 µM | 25 µM | 25 µM | 200 µM | 10 µM | 130 µM | 14 µM | 12 µM
5 | O=C1c2ccccc2N(Cc2ccccc2Cl)S(=O)(=O)N1COCc1ccccc1 | > 50 µM | > 50 µM | 22.2 µM | 10 µM | > 10 µM | > 10 µM | 200 µM | 8 µM | > 50 µM | > 50 µM | 10 µM
6 | O=C1c2ccccc2N(Cc2ccc(Cl)cc2)S(=O)(=O)N1Cc1ccc(Cl)cc1 | 11 µM | 3.8 µM | 35.8 µM | 3.2 µM | 7.5 µM | > 10 µM | > 50 µM | 2.4 µM | > 200 µM | 3.6 µM | 3.2 µM
7 | O=C1c2ccccc2N(Cc2ccccc2)S(=O)(=O)N1Cc1ccccc1 | 23 µM | 36 µM | 108 µM | 10 µM | ≥ 50 µM | 25 µM | > 50 µM | 6 µM | > 200 µM | 7.4 µM | 10 µM
8 | O=C1c2ccccc2N(Cc2ccccc2)S(=O)(=O)N1Cc1ccc(Cl)cc1 | 10 µM | 8.2 µM | 27.8 µM | 3 µM | > 10 µM | 5 µM | 20 µM | 2.6 µM | 121 µM | 2.6 µM | 3.5 µM
9 | O=C(OCOCN1c2ccccc2C(=O)N(Cc2ccccc2)S1(=O)=O)c1ccccc1 | > 44 µM | > 44 µM | 100 µM | 29 µM | > 40 µM | > 40 µM | 110 µM | 26 µM | 37 µM | > 44 µM | > 44 µM
10 | O=C1c2ccccc2N(Cc2ccc(Cl)c(Cl)c2)S(=O)(=O)N1Cc1ccccc1 | 27 µM | > 50 µM | 16.4 µM | 3.3 µM | > 2 µM | > 2 µM | 200 µM | 4.5 µM | > 200 µM | > 50 µM | 3.5 µM
11 | O=S1(=O)N=C(OCc2ccccc2)c2ccccc2N1Cc1ccc(Cl)c(Cl)c1 | > 50 µM | > 20 µM | 30.5 µM | > 50 µM | > 10 µM | > 10 µM | 200 µM | > 50 µM | > 200 µM | > 50 µM | > 50 µM
12 | O=C1c2ccccc2N(Cc2ccc(Cl)cc2)S(=O)(=O)N1Cc1ccccc1 | 11 µM | 22 µM | 19.7 µM | 4 µM | 8 µM | 6.5 µM | > 5 µM | 2.4 µM | > 200 µM | 18 µM | 3 µM
13 | O=C1c2ccccc2N(Cc2ccccc2Cl)S(=O)(=O)N1Cc1ccccc1Cl | > 50 µM | > 50 µM | 40.4 µM | > 50 µM | > 10 µM | 15 µM | > 20 µM | 5 µM | > 200 µM | > 50 µM | 50 µM
14 | O=C1c2ccccc2N(Cc2ccccc2)S(=O)(=O)N1Cc1ccccc1Cl | > 50 µM | > 20 µM | > 250 µM | > 50 µM | > 250 µM | > 250 µM | 200 µM | > 50 µM | > 200 µM | > 50 µM | > 50 µM
15 | C#CCOCN1c2ccccc2C(=O)N(Cc2ccccc2)S1(=O)=O | – | – | 23 µM | – | > 8 µM | > 8 µM | 140 µM | 36 µM | > 140 µM | – | –
16 | O=C1c2ccccc2N(Cc2ccccc2)S(=O)(=O)N1COCc1ccccc1 | > 12 µM | > 12 µM | 100 µM | – | 20 µM | 15 µM | 49 µM | – | > 98 µM | > 12 µM | –
17 | O=C1c2ccccc2N(COCc2ccccc2)S(=O)(=O)N1Cc1ccccc1 | > 12 µM | – | 25 µM | 20 µM | > 8 µM | > 8 µM | 122 µM | > 12 µM | > 122 µM | – | –
18 | Nc1nc2c(ncn2COCCO)c(=O)[nH]1 [ACYCLOVIR] | 41 µM | 4.09 µM | – | – | – | – | > 150 µM | 63 µM | > 400 µM | 4.53 µM | –
19 | Nc1ccn(C[C@@H](CO)OCP(=O)(O)O)c(=O)n1 [CIDOFOVIR] | – | – | – | 0.58 µM | – | – | > 159 µM | – | 317 µM | – | 1.3 µM
